The source made the active and inactive calls. The rule behind the calls is not given here.
Experiments:
Escherichia coli [1] = assay: Bactericidal activity against early exponential phase of Escherichia coli ATCC 25922 at 6X MIC measured after 6 hrs by time-kill kinetic assay; assay type: functional, organism-based
In short: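 An overnight culture was diluted 1:10,000 in MHB and shaken at 225 rpm and 37 °C for 2 h (early exponential phase), then exposed to compound. Samples taken at intervals were centrifuged, resuspended in PBS, plated as tenfold dilutions on MHA and incubated overnight at 37 °C. CFU/mL were counted. Biological replicates were run.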

[2] = Hemolytic activity in sheep RBC incubated for 1 hr; assay type: ADME, cell-based, Ovis aries, Erythrocyte; details: sheep red blood cells (erythrocytes)
In short: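 Sheep RBCs were resuspended at 5% in PBS and mixed 3:1 with serial dilutions (2560 to 5 µg/mL, pre-mixing levels), then incubated 1 h at 37 °C. After centrifugation, supernatant A540 was read. Hemolysis % was calculated as (A−A0)/(Atotal−A0)×100, with untreated RBCs as 0% and 0.1% Triton X-100 as total lysis.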

Enterobacteriaceae [3] = assay: Antibacterial activity against NDM1 producing carbapenem-resistant Enterobacteriaceae clinical isolate 10 assessed as reduction in bacterial growth incubated for 16 to 20 hrs by CLSI-based broth microdilution method; assay type: functional; details: time 16-20 hrs
In short: (§1)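 Clinical isolates tested by broth microdilution in cation-adjusted Mueller-Hinton broth. Cultures grown 4-6 h (~10^8 CFU/mL) were diluted to ~10^6 CFU/mL and mixed 1:1 with compound serial dilutions made from 256 down to 0.5 µg/mL (pre-mixing). Plates held at 37 °C for 16-20 h, then read for growth. Each concentration run in duplicate, whole experiment at least twice.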

Enterobacteriaceae [4] = assay: Antibacterial activity against NDM1 producing carbapenem-resistant Enterobacteriaceae clinical isolate 8 assessed as reduction in bacterial growth incubated for 16 to 20 hrs by CLSI-based broth microdilution method; assay type: functional; details: time 16-20 hrs; in short: as §1
Enterobacteriaceae [5] = assay: Antibacterial activity against NDM1 producing carbapenem-resistant Enterobacteriaceae clinical isolate 7 assessed as reduction in bacterial growth incubated for 16 to 20 hrs by CLSI-based broth microdilution method; assay type: functional; details: time 16-20 hrs; in short: as §1
Enterobacteriaceae [6] = assay: Antibacterial activity against NDM1 producing carbapenem-resistant Enterobacteriaceae clinical isolate 6 assessed as reduction in bacterial growth incubated for 16 to 20 hrs by CLSI-based broth microdilution method; assay type: functional; details: time 16-20 hrs; in short: as §1
Enterobacteriaceae [7] = assay: Antibacterial activity against NDM1 producing carbapenem-resistant Enterobacteriaceae clinical isolate 5 assessed as reduction in bacterial growth incubated for 16 to 20 hrs by CLSI-based broth microdilution method; assay type: functional; details: time 16-20 hrs; in short: as §1
Enterobacteriaceae [8] = assay: Antibacterial activity against NDM1 producing carbapenem-resistant Enterobacteriaceae clinical isolate 4 assessed as reduction in bacterial growth incubated for 16 to 20 hrs by CLSI-based broth microdilution method; assay type: functional; details: time 16-20 hrs; in short: as §1
Enterobacteriaceae [9] = assay: Antibacterial activity against NDM1 producing carbapenem-resistant Enterobacteriaceae clinical isolate 3 assessed as reduction in bacterial growth incubated for 16 to 20 hrs by CLSI-based broth microdilution method; assay type: functional; details: time 16-20 hrs; in short: as §1
Enterobacteriaceae [10] = assay: Antibacterial activity against NDM1 producing carbapenem-resistant Enterobacteriaceae clinical isolate 2 assessed as reduction in bacterial growth incubated for 16 to 20 hrs by CLSI-based broth microdilution method; assay type: functional; details: time 16-20 hrs; in short: as §1
Enterobacteriaceae [11] = assay: Antibacterial activity against NDM1 producing carbapenem-resistant Enterobacteriaceae clinical isolate 1 assessed as reduction in bacterial growth incubated for 16 to 20 hrs by CLSI-based broth microdilution method; assay type: functional; details: time 16-20 hrs; in short: as §1
Klebsiella pneumoniae [12] = assay: Antibacterial activity against carbapenem-resistant Klebsiella pneumoniae clinical isolate 10 assessed as reduction in bacterial growth incubated for 16 to 20 hrs by CLSI-based broth microdilution method; assay type: functional; details: time 16-20 hrs; in short: as §1
Klebsiella pneumoniae [13] = assay: Antibacterial activity against carbapenem-resistant Klebsiella pneumoniae clinical isolate 9 assessed as reduction in bacterial growth incubated for 16 to 20 hrs by CLSI-based broth microdilution method; assay type: functional; details: time 16-20 hrs; in short: as §1
Klebsiella pneumoniae [14] = assay: Antibacterial activity against carbapenem-resistant Klebsiella pneumoniae clinical isolate 8 assessed as reduction in bacterial growth incubated for 16 to 20 hrs by CLSI-based broth microdilution method; assay type: functional; details: time 16-20 hrs; in short: as §1
Klebsiella pneumoniae [15] = assay: Antibacterial activity against carbapenem-resistant Klebsiella pneumoniae clinical isolate 7 assessed as reduction in bacterial growth incubated for 16 to 20 hrs by CLSI-based broth microdilution method; assay type: functional; details: time 16-20 hrs; in short: as §1
Klebsiella pneumoniae [16] = assay: Antibacterial activity against carbapenem-resistant Klebsiella pneumoniae clinical isolate 6 assessed as reduction in bacterial growth incubated for 16 to 20 hrs by CLSI-based broth microdilution method; assay type: functional; details: time 16-20 hrs; in short: as §1
Klebsiella pneumoniae [17] = assay: Antibacterial activity against carbapenem-resistant Klebsiella pneumoniae clinical isolate 5 assessed as reduction in bacterial growth incubated for 16 to 20 hrs by CLSI-based broth microdilution method; assay type: functional; details: time 16-20 hrs; in short: as §1
Klebsiella pneumoniae [18] = assay: Antibacterial activity against carbapenem-resistant Klebsiella pneumoniae clinical isolate 4 assessed as reduction in bacterial growth incubated for 16 to 20 hrs by CLSI-based broth microdilution method; assay type: functional; details: time 16-20 hrs; in short: as §1
Klebsiella pneumoniae [19] = assay: Antibacterial activity against carbapenem-resistant Klebsiella pneumoniae clinical isolate 3 assessed as reduction in bacterial growth incubated for 16 to 20 hrs by CLSI-based broth microdilution method; assay type: functional; details: time 16-20 hrs; in short: as §1
Klebsiella pneumoniae [20] = assay: Antibacterial activity against carbapenem-resistant Klebsiella pneumoniae clinical isolate 2 assessed as reduction in bacterial growth incubated for 16 to 20 hrs by CLSI-based broth microdilution method; assay type: functional; details: time 16-20 hrs; in short: as §1
Staphylococcus aureus [21] = assay: Antibacterial activity against methicillin-resistant Staphylococcus aureus clinical isolate 10 assessed as reduction in bacterial growth incubated for 16 to 20 hrs by CLSI-based broth microdilution method; assay type: functional; details: time 16-20 hrs; in short: as §1
Staphylococcus aureus [22] = assay: Antibacterial activity against methicillin-resistant Staphylococcus aureus clinical isolate 9 assessed as reduction in bacterial growth incubated for 16 to 20 hrs by CLSI-based broth microdilution method; assay type: functional; details: time 16-20 hrs; in short: as §1
Staphylococcus aureus [23] = assay: Antibacterial activity against methicillin-resistant Staphylococcus aureus clinical isolate 8 assessed as reduction in bacterial growth incubated for 16 to 20 hrs by CLSI-based broth microdilution method; assay type: functional; details: time 16-20 hrs; in short: as §1
Staphylococcus aureus [24] = assay: Antibacterial activity against methicillin-resistant Staphylococcus aureus clinical isolate 7 assessed as reduction in bacterial growth incubated for 16 to 20 hrs by CLSI-based broth microdilution method; assay type: functional; details: time 16-20 hrs; in short: as §1
Enterobacteriaceae [25] = assay: Antibacterial activity against NDM1 producing carbapenem-resistant Enterobacteriaceae clinical isolate 9 assessed as reduction in bacterial growth incubated for 16 to 20 hrs by CLSI-based broth microdilution method; assay type: functional; details: time 16-20 hrs; in short: as §1
Staphylococcus aureus [26] = assay: Antibacterial activity against methicillin-resistant Staphylococcus aureus clinical isolate 6 assessed as reduction in bacterial growth incubated for 16 to 20 hrs by CLSI-based broth microdilution method; assay type: functional; details: time 16-20 hrs; in short: as §1
Staphylococcus aureus [27] = assay: Antibacterial activity against methicillin-resistant Staphylococcus aureus clinical isolate 5 assessed as reduction in bacterial growth incubated for 16 to 20 hrs by CLSI-based broth microdilution method; assay type: functional; details: time 16-20 hrs; in short: as §1
Staphylococcus aureus [28] = assay: Antibacterial activity against methicillin-resistant Staphylococcus aureus clinical isolate 4 assessed as reduction in bacterial growth incubated for 16 to 20 hrs by CLSI-based broth microdilution method; assay type: functional; details: time 16-20 hrs; in short: as §1
Staphylococcus aureus [29] = assay: Antibacterial activity against methicillin-resistant Staphylococcus aureus clinical isolate 3 assessed as reduction in bacterial growth incubated for 16 to 20 hrs by CLSI-based broth microdilution method; assay type: functional; details: time 16-20 hrs; in short: as §1
Staphylococcus aureus [30] = assay: Antibacterial activity against methicillin-resistant Staphylococcus aureus clinical isolate 2 assessed as reduction in bacterial growth incubated for 16 to 20 hrs by CLSI-based broth microdilution method; assay type: functional; details: time 16-20 hrs; in short: as §1
Staphylococcus aureus [31] = assay: Antibacterial activity against methicillin-resistant Staphylococcus aureus clinical isolate 1 assessed as reduction in bacterial growth incubated for 16 to 20 hrs by CLSI-based broth microdilution method; assay type: functional; details: time 16-20 hrs; in short: as §1
Salmonella enterica = assay: Antibacterial activity against Salmonella enterica ATCC 8387 assessed as reduction in bacterial growth incubated for 16 to 20 hrs by CLSI-based broth microdilution method; assay type: functional; details: time 16-20 hrs
In short: (§2)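 Broth microdilution following CLSI, in cation-adjusted Mueller-Hinton broth. Inoculum from a 4-6 h culture (~10^8 CFU/mL), diluted to ~10^6 CFU/mL. Water stocks were serially diluted in MHB (256 to 0.5 µg/mL) and mixed 1:1 with the inoculum. Plates ran 16-20 h at 37 °C. MIC was read visually. Each concentration was tested in duplicate, and the experiment was repeated at least twice.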

Escherichia coli [32] = assay: Antibacterial activity against Escherichia coli ATCC 25922 assessed as reduction in bacterial growth incubated 16 to 20 hrs by CLSI-based broth microdilution method; assay type: functional; details: time 16-20 hrs; in short: as §2
Enterococcus faecalis = assay: Antibacterial activity against Enterococcus faecalis ATCC 29212 assessed as reduction in bacterial growth incubated 16 to 20 hrs by CLSI-based broth microdilution method; assay type: functional; details: time 16-20 hrs; in short: as §2
Klebsiella pneumoniae [33] = assay: Antibacterial activity against carbapenem-resistant Klebsiella pneumoniae clinical isolate 1 assessed as reduction in bacterial growth incubated for 16 to 20 hrs by CLSI-based broth microdilution method; assay type: functional; details: time 16-20 hrs; in short: as §1
Staphylococcus aureus [34] = assay: Antibacterial activity against Staphylococcus aureus ATCC 29213 assessed as reduction in bacterial growth incubated for 16 to 20 hrs by CLSI-based broth microdilution method; assay type: functional; details: time 16-20 hrs; in short: as §2
[35] = Solubility of the compound in water at room temperature; assay type: physicochemical; details: buffer

CO[C@@]1(NC(=O)[C@H](C(=O)O)c2ccc(O)cc2)C(=O)N2C(C(=O)O)=C(CSc3nnnn3C)CO[C@@H]21
Activity (Escherichia coli [1]): inactive

CCCCCCCCCCCCCC[N+](C)(C)CC(=O)NC[C@H]1CN(c2ccc(N3CCOCC3)c(F)c2)C(=O)O1.[Cl-]
HC50 at 1 h [2]: 60 µg/mL | MIC (Enterobacteriaceae [3]): 16 µg/mL | MIC (Enterobacteriaceae [4]): 16 µg/mL | MIC (Enterobacteriaceae [5]): 16 µg/mL | MIC (Enterobacteriaceae [6]): 32 µg/mL | MIC (Enterobacteriaceae [7]): 32 µg/mL | MIC (Enterobacteriaceae [8]): 64 µg/mL | MIC (Enterobacteriaceae [9]): 32 µg/mL | MIC (Enterobacteriaceae [10]): > 64 µg/mL | MIC (Enterobacteriaceae [11]): > 64 µg/mL | MIC (Klebsiella pneumoniae [12]): 32 µg/mL | MIC (Klebsiella pneumoniae [13]): 32 µg/mL | MIC (Klebsiella pneumoniae [14]): 32 µg/mL | MIC (Klebsiella pneumoniae [15]): 32 µg/mL | MIC (Klebsiella pneumoniae [16]): 32 µg/mL | MIC (Klebsiella pneumoniae [17]): 32 µg/mL | MIC (Klebsiella pneumoniae [18]): 32 µg/mL | MIC (Klebsiella pneumoniae [19]): 16 µg/mL | MIC (Klebsiella pneumoniae [20]): 32 µg/mL | MIC (Staphylococcus aureus [21]): 8 µg/mL | MIC (Staphylococcus aureus [22]): 2 µg/mL | MIC (Staphylococcus aureus [23]): 4 µg/mL | MIC (Staphylococcus aureus [24]): 2 µg/mL | MIC (Enterobacteriaceae [25]): 16 µg/mL | MIC (Staphylococcus aureus [26]): 2 µg/mL | MIC (Staphylococcus aureus [27]): 4 µg/mL | MIC (Staphylococcus aureus [28]): 4 µg/mL | MIC (Staphylococcus aureus [29]): 2 µg/mL | MIC (Staphylococcus aureus [30]): 16 µg/mL | MIC (Staphylococcus aureus [31]): 4 µg/mL | MIC (Salmonella enterica): 16 µg/mL | MIC (Escherichia coli [32]): 16 µg/mL | MIC (Enterococcus faecalis): 4 µg/mL | MIC (Klebsiella pneumoniae [33]): 32 µg/mL | MIC (Staphylococcus aureus [34]): 4 µg/mL | solubility [35]: Soluble

Source: ChEMBL document CHEMBL4673214, “Synthesis and antibacterial bioactivities of cationic deacetyl linezolid amphiphiles” (Eur J Med Chem, 2018)
